Activity calls are given as the source filed them.
Tests used:
Format in all cases: cell-based
Conditions in all cases: 7.4 M; tested as the 18F-labelled form
[1] = Increase of P-glycoprotein-mediated intracellular drug uptake expressed in human MES-SA/Dx5 cells at 7.4 MBq/ml after 120 mins by gamma counting in presence of 10 uM of GF120918
Summary of the method: (§1)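 MES-SA/Dx5 doxorubicin-resistant human uterine sarcoma cells grown in McCoy's 5A + 10% FCS at 37 °C, 5% CO2; monolayers (10^5 cells/well) incubated 120 min with 7.4 MBq/ml [18F]-tracer ± 10 µM inhibitor. Washed five times in cold PBS, lysed in 0.2 M NaOH, gamma counted, normalized to protein (%ICD/mg). Percent increase vs untreated cells; triplicate.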

[2] = Increase of P-glycoprotein-mediated intracellular drug uptake expressed in human MES-SA/Dx5 cells at 7.4 MBq/ml after 120 mins by gamma counting in presence of 10 uM of XR9576; summary of the method: as §1
[3] = Increase of P-glycoprotein-mediated intracellular drug uptake expressed in human MES-SA/Dx5 cells at 7.4 MBq/ml after 120 mins by gamma counting in presence of 10 uM of N-(4-(2-(1,2,3,4-tetrahydro-6,7-dimethoxy-2- isoquinolinyl)ethyl)phenyl)-9,10-dihydro-5-fluoroethoxy-9- oxo-4-acridine carboxamide; summary of the method: as §1
[4] = Increase of P-glycoprotein-mediated intracellular drug uptake expressed in human MES-SA/Dx5 cells at 7.4 MBq/ml after 120 mins by gamma counting in presence of 10 uM of quinoline-3-carboxylic acid [2-(4-{2-[7-(2-fluoroethoxy)- 6-methoxy-3,4-dihydro-1H-isoquinolin-2-yl]ethyl}phenylc arbamoyl)-4,5-dimethoxyphenyl]amide; summary of the method: as §1

Measured: Drug uptake

COc1cc2c(cc1OC)CN(CCc1ccc(NC(=O)c3cccc4c(=O)c5cccc(OCCF)c5[nH]c34)cc1)CC2
active: all assays above

COc1cc(NC(=O)c2cnc3ccccc3c2)c(C(=O)Nc2ccc(CCN3CCc4cc(OC)c(OCCF)cc4C3)cc2)cc1OC
active: all assays above
